Drawing on ChEMBL document CHEMBL1121804, “Cognition-activating properties of 3-(Aryloxy)pyridines” (J Med Chem, 1981), this text covers Retention for five compounds.

Molecules are shown by their SMILES.

Experiment [1] has as its system Mus musculus. As to the kind of experiment: Compound was tested for cognitive activity by measuring retention for passive avoidance learning in mice at dose 10 mg/kg. It counts as functional, organism-based. Also on record: dose 10 mg/kg. An outline of the steps:
(§1)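 Male CF-1 mice (19–21 g at shipment), 20 per dose group, each used once. Given ip an aqueous solution or methocel suspension 1 h before footshock training, with a saline group run alongside. Retention test: mouse placed on an outer shelf of the box; entering within 60 s scored as not retained. Value is percent retention. Days with control retention outside 65–75% were discarded.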

The subject of experiment [2] is Mus musculus. The experiment in a line: Retention for passive avoidance learning in mice at dose 20 mg/kg. It counts as functional, organism-based. Also on record: dose 20 mg/kg. An outline of the steps: (§2)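 Naive male CF-1 mice (19–21 g at shipment), 20 per dose, each used once. Dosed i.p. as an aqueous solution or methocel suspension 1 h before footshock training, with a saline group run in parallel. At the test, mice were placed on an outside shelf; entering the box within 60 s counted as no retention. Values are percent retention. A day was discarded unless controls scored 65–75%.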

The subject of experiment [3] is Mus musculus. As to the kind of experiment: Retention for passive avoidance learning in mice at dose 5 mg/kg. On the set-up: dose 5 mg/kg. It counts as functional, organism-based. The method, boiled down:
as §2

The species named for experiment [4] is Mus musculus.
The species entered for experiment [5] is Mus musculus. This is another data set of the same source.
Experiment [6] relates to Mus musculus. The experiment in a line: Compound was tested for cognitive activity by measuring retention for passive avoidance learning in mice at dose 0.63 mg/kg. It counts as functional, organism-based. On the set-up: dose 0.63 mg/kg. An outline of the steps: as §1
Experiment [7] relates to Mus musculus. As to the kind of experiment: Compound was tested for cognitive activity by measuring retention for passive avoidance learning in mice at dose 1.25 mg/kg. It counts as functional, organism-based. On the set-up: dose 1.25 mg/kg. An outline of the steps:
as §1

For experiment [8], the system named is Mus musculus. The experiment in a line: Retention for passive avoidance learning in mice at dose 2.5 mg/kg. On the set-up: dose 2.5 mg/kg. The format is functional, organism-based. An outline of the steps: as §2
The test system of experiment [9] is Mus musculus. The experiment in a line: Compound was tested for cognitive activity by measuring retention for passive avoidance learning in mice at dose 0.32 mg/kg. On the set-up: dose 0.32 mg/kg. The format is functional, organism-based. An outline of the steps: as §1
The species entered for experiment [10] is Mus musculus. The source holds these as a separate data set.
Experiment [11] relates to Mus musculus. The experiment in a line: Compound was tested for cognitive activity by measuring retention for passive avoidance learning in mice at dose 0.15 mg/kg. On the set-up: dose 0.15 mg/kg. The format is functional, organism-based. An outline of the steps:
as §1

For experiment [12], the system named is Mus musculus. As to the kind of experiment: Compound was tested for cognitive activity by measuring retention for passive avoidance learning in mice at dose 2.5 mg/kg. The format is functional, organism-based. On the set-up: dose 2.5 mg/kg. An outline of the steps:
as §1

In experiment [13] the test system is Mus musculus. As to the kind of experiment: Compound was tested for cognitive activity by measuring retention for passive avoidance learning in mice at dose 40 mg/kg. It counts as functional, organism-based. On the set-up: dose 40 mg/kg. An outline of the steps:
as §2

The subject of experiment [14] is Mus musculus. As to the kind of experiment: Compound was tested for lethality in mice at a dose 80 mg/kg intraperitoneally; L denotes lethal at this dose. The format is functional, organism-based. On the set-up: dose 80 mg/kg. The method, boiled down:
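Male CF-1 mice, 20 per group, were given the agent i.p. as an aqueous solution or methocel suspension 1 h before passive-avoidance training. The table entry L marks a dose that killed the animals.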

As for `N[C@@H]1C[C@H]1c1ccccc1.N[C@H]1C[C@@H]1c1ccccc1`, the Retention with Mus musculus [1] was 80%; with Mus musculus [2] it was 55%; with Mus musculus [3], 75%; in the experiment listed under Mus musculus [4], “Lethal at this dose”.
Turning to `CN1CCC[C@H]1c1cccnc1`, the Retention entry in the experiment filed under Mus musculus [5] is “Lethal”; in the experiment on Mus musculus [6], 75%; in the experiment with Mus musculus [7], 53%; in the experiment with Mus musculus [8], 27%; with Mus musculus [9] it was 70%.
As to `CNC(=O)Oc1ccc2c(c1)[C@]1(C)CCN(C)[C@@H]1N2C`, the Retention entry was “Lethal” in the experiment listed under Mus musculus [10], 45% with Mus musculus [11] and 35% with Mus musculus [9].
Turning to `C[C@H](N)Cc1ccccc1`, the Retention in the experiment on Mus musculus [6] came to 100%; in the experiment with Mus musculus [7], 60%; in the experiment on Mus musculus [11] it was 45%; in the experiment on Mus musculus [12] it was 65%; in the experiment on Mus musculus [9] it was 80%.
Regarding `C1CCc2nnnn2CC1`, the Retention with Mus musculus [1] is 65%; with Mus musculus [13], 80%; in the experiment on Mus musculus [2] it was 80%; with Mus musculus [3] it was 80%; in the experiment on Mus musculus [14], “Lethal at this dose”.
